ChEMBL document CHEMBL4190282, “The Conjugated Double Bond of Coniferyl Aldehyde Is Essential for Heat Shock Factor 1 Mediated Cytotoprotection” (J Nat Prod, 2017)
Activity calls are given as the source filed them. The rule behind the calls is not given here.

Legend:
MEF [1] = assay: Cytoprotective activity against IR-induced PARP cleavage in HSF1 deficient MEF at 3 uM pretreated for 1 hr followed by 10 Gy irradiation measured after 48 hrs by immunoblotting analysis; format: functional, cell-based; conditions: Mus musculus
How it was run: (§1)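 HSF1+/+ or HSF1−/− MEFs in DMEM with heat-inactivated 10% FBS, nonessential amino acids, glutamine, HEPES, 37 °C, 5% CO2. 1 h pretreatment at 3 μM, then 0.5 μM paclitaxel or 20 μM cisplatin for 24 h, or 10 Gy 137Cs γ-rays (3.81 Gy/min) for 48 h. Cleaved PARP and caspase-3 immunoblotted; bands normalized to loading control, fold-change vs negative control, ≥3 independent experiments.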

[2] = target: T1, Heat shock factor protein 1 (Homo sapiens) (UniProt Q00613); assay: Activation of HSF1 in human L132 cells assessed as increase in HSP70 protein levels at 1 to 3 uM after 12 hrs by immunoblotting analysis; format: cell-based
T1 sequence (whole entry): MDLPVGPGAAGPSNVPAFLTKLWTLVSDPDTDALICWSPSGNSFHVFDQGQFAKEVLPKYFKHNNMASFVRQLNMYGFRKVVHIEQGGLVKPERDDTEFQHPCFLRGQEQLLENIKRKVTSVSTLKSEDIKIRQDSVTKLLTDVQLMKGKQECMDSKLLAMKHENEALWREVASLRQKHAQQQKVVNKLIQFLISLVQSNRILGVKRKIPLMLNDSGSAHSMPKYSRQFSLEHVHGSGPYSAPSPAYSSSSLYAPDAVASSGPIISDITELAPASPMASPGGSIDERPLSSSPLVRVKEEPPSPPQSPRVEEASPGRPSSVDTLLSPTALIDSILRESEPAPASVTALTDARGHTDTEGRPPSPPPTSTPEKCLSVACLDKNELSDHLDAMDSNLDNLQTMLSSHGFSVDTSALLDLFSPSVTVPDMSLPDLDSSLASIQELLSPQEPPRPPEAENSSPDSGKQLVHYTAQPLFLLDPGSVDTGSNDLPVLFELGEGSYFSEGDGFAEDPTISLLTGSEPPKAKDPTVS
How it was run: (§2)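 L132 cells treated at 3 μM for 12 h, or at various doses for 12 h, or at 3 μM over a time course. Lysates resolved by SDS-PAGE, blotted to nitrocellulose, milk-blocked, primary antibodies 18 h at 4 °C, ECL detection. HSP27, HSP70 and Ser326-phospho-HSF1 bands normalized to loading control; ≥3 independent experiments; celastrol 1 μM positive control.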

MEF [3] = assay: Cytoprotective activity against IR-induced caspase3 cleavage in HSF1 deficient MEF at 3 uM pretreated for 1 hr followed by 10 Gy irradiation measured after 48 hrs by immunoblotting analysis; format: functional, cell-based; conditions: Mus musculus; how it was run: as §1
Mus musculus [4] = assay: Protection against IR-induced reduction in circulating lymphocytes in ICR mouse at 10 mg/kg, ip administered once before and three times after 4.5 Gy irradiation measured after 9 days; format: functional, organism-based
How it was run: (§3)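 Female ICR mice (5–6 weeks) given 4.5 Gy whole-body IR, dosed ip at 10 mg/kg once before and three times after IR; 5 per group, sacrificed day 9. BM cellularity from H&E (hematopoietic cells per 200×200 μm area); peripheral WBC, lymphocytes, neutrophils; Ki67 IHC counted in five fields per femur; relative spleen weight vs control. Means ± SD, Student's t test.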

[5] = target: T1, Heat shock factor protein 1 (Homo sapiens); assay: Induction of HSF1 phosphorylation at Ser326 residue in human L-132 cells at 3 uM after 12 hrs by immunoblotting analysis; format: cell-based; how it was run: as §2
[6] = target: T1, Heat shock factor protein 1 (Homo sapiens); assay: Activation of HSF1 in human L132 cells assessed as increase in HSP25 mRNA expression at 3 uM after 12 hrs by RT-PCR analysis; format: cell-based
How it was run: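 L132 human lung fibroblasts treated 12 h at 3 μM; hsp27 and hsp70 mRNA measured by RT-PCR under the same conditions as immunoblotting. Celastrol 1 μM positive control.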

Mus musculus [7] = assay: Protection against IR-induced irritability in ICR mouse at 5 to 10 mg/kg, ip administered once before and three times after 7 Gy irradiation measured daily for 30 days; format: functional, organism-based
How it was run: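 Female ICR mice (5–6 weeks, 25–30 g) given 7 Gy whole-body IR; dosed ip at 5 or 10 mg/kg once before and three times after IR, DMSO stock diluted in modified PBS. Survival days and radiation sickness signs checked twice daily; 10 mice per group.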

[8] = target: T2, Heat shock factor protein 1 (Mus musculus) (UniProt P38532); assay: Activation of HSF1 in MEF assessed as protection against paclitaxel-induced caspase3 cleavage at 3 uM pretreated for 1 hr followed by paclitaxel addition measured after 24 hrs by immunoblotting analysis; format: cell-based; how it was run: as §1
T2 sequence (whole entry): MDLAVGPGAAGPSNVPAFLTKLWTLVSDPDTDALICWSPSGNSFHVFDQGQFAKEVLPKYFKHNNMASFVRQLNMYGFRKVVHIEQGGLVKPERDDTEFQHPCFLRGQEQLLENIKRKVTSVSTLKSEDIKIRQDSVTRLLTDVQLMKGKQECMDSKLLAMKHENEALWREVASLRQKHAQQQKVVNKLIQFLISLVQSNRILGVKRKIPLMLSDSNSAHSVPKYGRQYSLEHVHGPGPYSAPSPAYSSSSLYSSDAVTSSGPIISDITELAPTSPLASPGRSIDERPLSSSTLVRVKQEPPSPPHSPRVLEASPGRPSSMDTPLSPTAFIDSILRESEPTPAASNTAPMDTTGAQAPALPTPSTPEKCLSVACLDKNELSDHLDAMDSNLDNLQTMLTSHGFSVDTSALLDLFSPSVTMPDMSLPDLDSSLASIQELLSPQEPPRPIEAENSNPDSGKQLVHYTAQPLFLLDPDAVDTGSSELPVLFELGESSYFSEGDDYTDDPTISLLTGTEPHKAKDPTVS

[9] = target: T1, Heat shock factor protein 1 (Homo sapiens); assay: Activation of HSF1 in human NCI-H460 cells expressing pGL4-hsp25 construct assessed as upregulation of hsp25 promoter activity at 10 to 30 uM after 12 hrs by luciferase reporter gene assay; format: cell-based
How it was run: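 NCI-H460 cells stably carrying hsp25 or hsp70 promoter–luciferase reporters, seeded, treated after 24 h at 10 or 30 μM and harvested 12 h later. Lysate luciferase normalized to β-galactosidase; mean of three independent experiments, fold-change vs negative control.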

Mus musculus [10] = assay: Protection against IR-induced reduction in circulating WBCs in ICR mouse at 10 mg/kg, ip administered once before and three times after 4.5 Gy irradiation measured after 9 days; format: functional, organism-based; how it was run: as §3
L132 = assay: Cytoprotective activity against paclitaxel-induced cell death in human L-132 cells at 3 uM pretreated for 1 hr followed by paclitaxel addition measured after 24 hrs by FACS analysis; format: functional, cell-based
How it was run: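 L132 cells in RPMI with 10% FBS. 1 h pretreatment at 3 μM, then 0.5 μM paclitaxel or 20 μM cisplatin for 24 h, or 10 Gy γ-rays for 48 h. Cells trypsinized, washed, stained with propidium iodide and analysed by flow cytometry. Means ± SD of ≥3 independent experiments, fold-change vs negative control.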

[11] = target: T2, Heat shock factor protein 1 (Mus musculus); assay: Activation of HSF1 in MEF assessed as protection against IR-induced PARP cleavage at 3 uM pretreated for 1 hr followed by 10 Gy irradiation measured after 48 hrs by immunoblotting analysis; format: cell-based; how it was run: as §1
[12] = target: T2, Heat shock factor protein 1 (Mus musculus); assay: Activation of HSF1 in MEF assessed as protection against cisplatin-induced PARP cleavage at 3 uM pretreated for 1 hr followed by cisplatin addition measured after 24 hrs by immunoblotting analysis; format: cell-based; how it was run: as §1

Row | Activity [2] | Activity [5] | Activity [6] | Activity [8] | Activity [9] | Activity [11] | Activity [12] | SMILES | Activity (MEF [1]) | Activity (MEF [3]) | Activity (Mus musculus [4]) | Activity (Mus musculus [7]) | Activity (Mus musculus [10]) | Activity (L132)
1 | Active | Active | Active | Active | Active | Active | Active | COc1cc(/C=C/CO)ccc1O [CONIFERYL ALCOHOL] | inactive | inactive | Active | Active | Active | Active
2 | Active | Active | Active | Active | Active | Active | Active | COc1cc(/C=C/C=O)ccc1O [CONIFERYL ALDEHYDE] | inactive | inactive | Active | Active | Active | Active
